Molecules are shown by their SMILES. In brackets after ≈: the same amount, converted by molar mass.

29 compounds from ChEMBL document CHEMBL3612041, “Combating highly resistant emerging pathogen Mycobacterium abscessus and Mycobacterium tuberculosis with novel salicylanilide esters and carbamates” (Eur J Med Chem, 2015) can be followed below.

A short description of data set [1]: Selectivity index, ratio of IC50 for human MONO-MAC-6 cells to MIC for multidrug-resistance Mycobacterium tuberculosis A8. As to conditions: read-out: Selectivity Index. Format: toxicity.
The test system of data set [2] is Mycobacterium tuberculosis. The experiment in a line: Antimycobacterial activity against multidrug-resistance Mycobacterium tuberculosis A8 after 28 days by serial dilution method. The format is functional. As to conditions: for MIC: Mycobacterium tuberculosis, A8, 672 h. In short, it runs like this: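 Serial dilution in in-house Sula semisynthetic medium, pH 6.5. Compounds added as DMSO solutions at 10 doses, final 0.05–100 µg/mL. Incubation at 37 °C, 7 days for M. abscessus and 28 days for M. tuberculosis strains. MIC taken as the lowest concentration giving visible growth inhibition, confirmed by CFU on drug-free Löwenstein-Jensen medium after further equal incubation. Repeated at least twice.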

Data set [3] is described as follows: Selectivity index, ratio of IC50 for human MONO-MAC-6 cells to MIC for INH/RIF/rifabutine/streptomycin/ethambutol/ofloxacin/gentamicin/amikacin-resistance Mycobacterium tuberculosis Praha 131 after 21 days. The format is toxicity. The note with it: read-out: Selectivity Index.
Data set [4] concerns Mycobacterium tuberculosis. The experiment in a line: Antimycobacterial activity against INH/RIF/rifabutine/streptomycin/ethambutol/ofloxacin/gentamicin/amikacin-resistance Mycobacterium tuberculosis Praha 131 after 14 days by microbroth dilution method. The format is functional. The note with it: Praha 131, 336 h. The procedure, abridged:
(§1)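 Micromethod MIC in Sula semisynthetic medium, pH 6.5. Incubation at 37 °C, read at 14 and 21 days. MIC taken as the lowest concentration giving complete inhibition of mycobacterial growth.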

In data set [5] the test system is Mycobacterium tuberculosis. The experiment in a line: Antimycobacterial activity against INH/RIF/rifabutine/streptomycin-resistance Mycobacterium tuberculosis 9449/2006 after 21 days by microbroth dilution method. Format: functional. The note with it: 9449/2006, 504 h. In short, it runs like this: as §1
A short description of data set [6]: Selectivity index, ratio of IC50 for human MONO-MAC-6 cells to MIC for INH/RIF/rifabutine/streptomycin-resistance Mycobacterium tuberculosis 9449/2006 after 21 days. Format: toxicity. As to conditions: read-out: Selectivity Index.
Data set [7] relates to Mycobacterium tuberculosis. The experiment in a line: Antimycobacterial activity against INH/RIF/rifabutine/streptomycin/ethambutol/ofloxacin/gentamicin/amikacin-resistance Mycobacterium tuberculosis Praha 131 after 21 days by microbroth dilution method. Format: functional. The note with it: Praha 131, 504 h. The procedure, abridged:
as §1

Data set [8] has as its system Mycobacterium tuberculosis. The experiment in a line: Antimycobacterial activity against INH/RIF/rifabutine/streptomycin-resistance Mycobacterium tuberculosis 9449/2006 after 14 days by microbroth dilution method. The format is functional. As to conditions: 9449/2006, 336 h. The procedure, abridged: as §1

For `O=C(Nc1ccc(Cl)c(Cl)c1)c1cc(Cl)ccc1O`, the selectivity ratio in data set [1] came out at 2.3. In data set [2], this compound gave an Activity of 8 CFU and an MIC of 1.6 µM (≈ 0.507 µg/mL).
Take `O=C(O)c1cnc(Cl)cn1`: the minimal inhibitory concentration (MIC) in data set [2] was over 633 µM.
In data set [2], `O=C(Nc1ccc(C(F)(F)F)cc1)c1cc(Cl)ccc1O` displayed an Activity of 0 CFU and an MIC of 1.6 µM (≈ 0.505 µg/mL).
`CCCNC(=O)Oc1ccc(Cl)cc1C(=O)Nc1ccc(Cl)c(Cl)c1`: the selectivity ratio at 504 h in data set [3] and in data set [6] was 7 each time. Besides, the MIC in data set [4] was found to be 1 µM (≈ 0.402 µg/mL); in data set [5], 1 µM (≈ 0.402 µg/mL); in data set [2], 1.3 µM (≈ 0.522 µg/mL); in data set [7] it was 1 µM (≈ 0.402 µg/mL); in data set [8], 1 µM (≈ 0.402 µg/mL). In addition, the selectivity ratio in data set [1] is 5.4. The Activity in data set [2] was 2 CFU.
In the case of `O=C(Nc1ccc(C(F)(F)F)cc1)c1cc(Br)ccc1O`, the selectivity ratio in data set [1] was 2.7. In data set [2], this compound had an Activity of 0 CFU and an MIC of 2.8 µM (≈ 1.01 µg/mL).
As for `O=C(c1ccccc1)c1ccc(NC(=O)c2cc(Cl)ccc2O)cc1`, in data set [1], the selectivity ratio worked out at 3.4. In data set [2], this compound displayed an Activity of 50 CFU and an MIC of 14.2 µM (≈ 5 µg/mL).
For `O=C(Nc1ccc(Cl)c(Cl)c1)c1cc(Br)ccc1O`, in that order: 1.3, 0 CFU and 2.8 µM (≈ 1.01 µg/mL).
For `O=C(c1ccccc1)c1ccc(NC(=O)c2cc(Br)ccc2O)cc1`, in that order: 1.7, 1 CFU and 12.7 µM (≈ 5.03 µg/mL).
`O=C(Oc1ccc(Cl)cc1C(=O)Nc1ccc(C(F)(F)F)cc1)c1cnc(Cl)cn1`: the selectivity ratio at 504 h in data set [3] was found to be 1.1; in data set [6], 0.6. The MIC in data set [4] is 1 µM (≈ 0.456 µg/mL); in data set [5] it was 2 µM (≈ 0.912 µg/mL); in data set [2], 1.1 µM (≈ 0.502 µg/mL); in data set [7] it was 1 µM (≈ 0.456 µg/mL); in data set [8], 1 µM (≈ 0.456 µg/mL). Also, the selectivity ratio in data set [1] worked out at 1. In data set [2], this compound gave an Activity of 1 CFU.
Consider `O=C(Oc1ccc(Cl)cc1C(=O)Nc1ccc(Cl)c(Cl)c1)c1cnc(Cl)cn1`, for which the selectivity ratio at 504 h in data set [3] and in data set [6] was 5.1 each time. The MIC in data set [4] worked out at 1 µM (≈ 0.457 µg/mL); in data set [5], 2 µM (≈ 0.914 µg/mL); in data set [2], 4.4 µM (≈ 2.01 µg/mL); in data set [7], 2 µM (≈ 0.914 µg/mL); in data set [8], 1 µM (≈ 0.457 µg/mL). In addition, in data set [1], the selectivity ratio turned out to be 2.3. The compound further yielded an Activity in data set [2] of 0 CFU.
On to `O=C(Oc1ccc(Br)cc1C(=O)Nc1ccc(C(F)(F)F)cc1)c1cnc(Cl)cn1`, for which the selectivity ratio at 504 h in data set [3] and in data set [6] was 0.6 in each case. Moreover, the MIC is 2 µM (≈ 1 µg/mL) in data set [4]; 2 µM (≈ 1 µg/mL) in data set [5]; 2 µM (≈ 1 µg/mL) in data set [2]; 2 µM (≈ 1 µg/mL) in data set [7]; 1 µM (≈ 0.501 µg/mL) in data set [8]. In addition, the selectivity ratio in data set [1] was 0.6. In data set [2], the Activity is recorded as 22 CFU.
`O=C(Oc1ccc(Br)cc1C(=O)Nc1ccc(Cl)c(Cl)c1)c1cnc(Cl)cn1`: in data set [1], the selectivity ratio was 2.9. In data set [2], this compound came in with an Activity of 11 CFU and an MIC of 2 µM (≈ 1 µg/mL).
Take `O=C(NCCCl)Oc1ccc(Cl)cc1C(=O)Nc1ccc(C(F)(F)F)cc1`: the selectivity ratio at 504 h in data set [3] worked out at 3.8; in data set [6], 7.6. Also, the MIC in data set [4] came out at 1 µM (≈ 0.421 µg/mL); in data set [5], 1 µM (≈ 0.421 µg/mL); in data set [2] it was 1.2 µM (≈ 0.505 µg/mL); in data set [7], 2 µM (≈ 0.842 µg/mL); in data set [8], 0.5 µM (≈ 0.211 µg/mL). Moreover, the selectivity ratio in data set [1] turned out to be 6.3. The compound also came in with an Activity in data set [2] of 0 CFU.
For the compound `O=C(NCCCCl)Oc1ccc(Cl)cc1C(=O)Nc1ccc(C(F)(F)F)cc1`, the selectivity ratio at 504 h in data set [3] and in data set [6] was 4.4 in each case. Also, the minimum inhibitory concentration (MIC) was 1 µM (≈ 0.435 µg/mL) in data set [4]; 2 µM (≈ 0.87 µg/mL) in data set [5]; 1.2 µM (≈ 0.522 µg/mL) in data set [2]; 2 µM (≈ 0.87 µg/mL) in data set [7]; 1 µM (≈ 0.435 µg/mL) in data set [8]. Moreover, the selectivity ratio in data set [1] turned out to be 7.3. The Activity in data set [2] came out at 0 CFU.
Take `O=C(NCCCl)Oc1ccc(Cl)cc1C(=O)Nc1ccc(Cl)c(Cl)c1`: in data set [1], the selectivity ratio was found to be 1.9. In data set [2], this compound came in with an Activity of 0 CFU and an MIC of 2.4 µM (≈ 1.01 µg/mL).
Take `O=C(NCCCCl)Oc1ccc(Cl)cc1C(=O)Nc1ccc(Cl)c(Cl)c1`: the selectivity ratio in data set [1] came out at 2.1. For the same compound, in data set [2], the Activity was 1 CFU and it took 1.2 µM (≈ 0.523 µg/mL) to inhibit growth (MIC).
For `O=C(NCCCl)Oc1ccc(Br)cc1C(=O)Nc1ccc(C(F)(F)F)cc1`, the selectivity ratio at 504 h in data set [3] and in data set [6] was 4.7 each time. The MIC in data set [4] was 1 µM (≈ 0.466 µg/mL); in data set [5], 2 µM (≈ 0.931 µg/mL); in data set [2], 1.1 µM (≈ 0.512 µg/mL); in data set [7], 2 µM (≈ 0.931 µg/mL); in data set [8], 1 µM (≈ 0.466 µg/mL). Further, the selectivity ratio in data set [1] was found to be 8.5. Further, in data set [2], the Activity is 9 CFU.
As to `O=C(NCCCCl)Oc1ccc(Br)cc1C(=O)Nc1ccc(C(F)(F)F)cc1`, the selectivity ratio at 504 h in data set [3] and in data set [6] was 2.9 in each case. Further, the MIC stood at 1 µM (≈ 0.48 µg/mL) in data set [4]; 2 µM (≈ 0.959 µg/mL) in data set [5]; 1 µM (≈ 0.48 µg/mL) in data set [2]; 2 µM (≈ 0.959 µg/mL) in data set [7]; 1 µM (≈ 0.48 µg/mL) in data set [8]. Moreover, in data set [1], the selectivity ratio is 5.7. Besides, the Activity in data set [2] stood at 0 CFU.
Consider `O=C(NCCCl)Oc1ccc(Br)cc1C(=O)Nc1ccc(Cl)c(Cl)c1`, for which the selectivity ratio at 504 h in data set [3] and in data set [6] was 3.5 each time. Moreover, the MIC was 1 µM (≈ 0.467 µg/mL) in data set [4]; 2 µM (≈ 0.933 µg/mL) in data set [5]; 2.2 µM (≈ 1.03 µg/mL) in data set [2]; 2 µM (≈ 0.933 µg/mL) in data set [7]; 1 µM (≈ 0.467 µg/mL) in data set [8]. Also, in data set [1], the selectivity ratio is 3.1. In data set [2], this compound had an Activity of 0 CFU.
For the compound `O=C(NCCCCl)Oc1ccc(Br)cc1C(=O)Nc1ccc(Cl)c(Cl)c1`, the selectivity ratio at 504 h in data set [3] was found to be 9.5; in data set [6], 4.8. The MIC in data set [4] is 1 µM (≈ 0.481 µg/mL); in data set [5] it was 2 µM (≈ 0.961 µg/mL); in data set [2], 1 µM (≈ 0.481 µg/mL); in data set [7], 1 µM (≈ 0.481 µg/mL); in data set [8], 1 µM (≈ 0.481 µg/mL). Moreover, the selectivity ratio in data set [1] was 9.5. The Activity in data set [2] came to 2 CFU.
`O=C(NCCCl)Oc1ccc(Cl)cc1C(=O)Nc1ccc(C(=O)c2ccccc2)cc1`: the selectivity ratio in data set [1] worked out at 3.5. In data set [2], this compound had an Activity of 21 CFU and an MIC of 10.9 µM (≈ 4.98 µg/mL).
In the same order, the values of `O=C(NCCCCl)Oc1ccc(Cl)cc1C(=O)Nc1ccc(C(=O)c2ccccc2)cc1` are 0.8, 0 CFU and 21.3 µM (≈ 10 µg/mL).
For `CCCNC(=O)Oc1ccc(Cl)cc1C(=O)Nc1ccc(C(=O)c2ccccc2)cc1`, the selectivity ratio in data set [1] was found to be 1.6. In data set [2], this compound showed an Activity of 6 CFU and a minimum inhibitory concentration (MIC) of 11.5 µM (≈ 5.02 µg/mL).
For `O=C(NCCCl)Oc1ccc(Br)cc1C(=O)Nc1ccc(C(=O)c2ccccc2)cc1`, in that order: 1.2, 0 CFU and 20 µM (≈ 10 µg/mL).
On to `O=C(NCCCCl)Oc1ccc(Br)cc1C(=O)Nc1ccc(C(=O)c2ccccc2)cc1`, for which the selectivity ratio in data set [1] was found to be 6.6. In data set [2], the Activity turned out to be 1 CFU and 1.9 µM (≈ 0.98 µg/mL) was the least that counted as inhibitory (MIC).
On to `O=C(Oc1ccc(Cl)cc1C(=O)Nc1ccc(C(F)(F)F)cc1)c1cnccn1`, for which the MIC in data set [5] stood at 0.5 µM (≈ 0.211 µg/mL); in data set [7], 1 µM (≈ 0.422 µg/mL).
For `O=C(Oc1ccc(Cl)cc1C(=O)Nc1ccc(Cl)c(Cl)c1)c1cnccn1`, in that order: 0.25 µM (≈ 0.106 µg/mL) and 0.125 µM (≈ 0.0528 µg/mL).
With `O=C(Oc1ccc(Br)cc1C(=O)Nc1ccc(C(F)(F)F)cc1)c1cnccn1`, the MIC in data set [5] and in data set [7] was 0.5 µM (≈ 0.233 µg/mL) each time.
Turning to `NNC(=O)c1ccncc1` [ISONIAZID], in data set [2], the Activity is on record as 12 CFU and it took 7.3 µM (≈ 1 µg/mL) to inhibit growth (MIC).
